Source: article PMC4000071 (Journal of Toxicologic Pathology, 2014)
Read-outs that look alike come from different tables or passages of the source.

What was measured:
[1] = biological target: T1, adrenergic α1A receptor (Homo sapiens, UniProt P35348); assay: secondary pharmacology screens, α1A; type: biochemical; details: 10 µM
T1 sequence (P35348 1-466): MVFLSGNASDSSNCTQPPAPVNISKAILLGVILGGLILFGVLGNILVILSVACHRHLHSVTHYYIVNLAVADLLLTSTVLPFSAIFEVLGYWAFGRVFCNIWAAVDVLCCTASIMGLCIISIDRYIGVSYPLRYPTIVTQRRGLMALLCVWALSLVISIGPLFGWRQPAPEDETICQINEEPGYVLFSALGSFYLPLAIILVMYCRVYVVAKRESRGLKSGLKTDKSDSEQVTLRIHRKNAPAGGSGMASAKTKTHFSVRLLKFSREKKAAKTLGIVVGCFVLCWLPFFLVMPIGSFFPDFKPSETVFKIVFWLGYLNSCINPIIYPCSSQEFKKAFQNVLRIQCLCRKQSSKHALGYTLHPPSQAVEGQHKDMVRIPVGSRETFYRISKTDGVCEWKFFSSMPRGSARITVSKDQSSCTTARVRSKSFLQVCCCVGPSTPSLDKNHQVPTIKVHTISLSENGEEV

[2] = tested on: brain 5-HT1B receptors; details: cited from earlier work
[3] = tested on: p-glycoprotein; details: cited from earlier work
[4] = tested on: healthy volunteers; details: single ascending oral doses from 1 to 40 mg; cited from earlier work
[5] = 1-month; type: in vivo, beagle dogs; details: dog; for mean brain concentration relative to that at 2.3 mg/kg: 4 weeks
Summary of the method: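 Beagles (7 males, 5 females) were dosed once daily by oral gavage for 4 weeks at 0, 2.3, 14 or 47 mg/kg/day. The vehicle was 0.1 M lactic acid in water (pH 3.0) at 5 mL/kg. Plasma was sampled on Days 1, 7 and 28. At necropsy, brain stem, hippocampus and frontal lobe were taken for drug measurement. Terminal plasma and brain concentrations are reported.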

[6] = man, 5 mg projected efficacious dose; cited from earlier work
[7] = rat systemic and brain exposure; type: in vivo; details: 25 mg/kg/day (NOEL for neuropathology), unpublished results
[8] = tested on: brain 5-HT1B receptors; details: non-human primates; cited from earlier work
[9] = biological target: T2, adrenergic α1D receptor (Homo sapiens, UniProt P25100); assay: secondary pharmacology screens, α1D; type: binding; details: 10 µM
T2 sequence (P25100 1-572): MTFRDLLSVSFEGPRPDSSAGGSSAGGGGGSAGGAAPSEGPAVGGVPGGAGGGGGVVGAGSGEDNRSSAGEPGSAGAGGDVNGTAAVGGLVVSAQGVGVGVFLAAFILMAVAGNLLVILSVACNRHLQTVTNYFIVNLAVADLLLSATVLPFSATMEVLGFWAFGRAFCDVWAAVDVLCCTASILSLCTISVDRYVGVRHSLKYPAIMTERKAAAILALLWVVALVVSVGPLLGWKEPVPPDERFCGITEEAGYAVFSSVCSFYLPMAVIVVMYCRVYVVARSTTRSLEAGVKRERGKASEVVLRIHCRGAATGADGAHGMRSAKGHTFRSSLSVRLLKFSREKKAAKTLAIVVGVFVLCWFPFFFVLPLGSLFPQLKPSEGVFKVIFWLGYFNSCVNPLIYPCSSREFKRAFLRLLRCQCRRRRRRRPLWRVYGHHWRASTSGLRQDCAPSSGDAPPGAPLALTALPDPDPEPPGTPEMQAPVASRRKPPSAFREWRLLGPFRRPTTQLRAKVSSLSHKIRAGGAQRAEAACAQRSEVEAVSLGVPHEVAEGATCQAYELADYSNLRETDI

[10] = tested on: beagle dogs; assay: 1-month; type: in vivo
[11] = cited from earlier work

## COc1cc2c(c(N3CCN(C)CC3)c1)O[C@@H](C(=O)Nc1ccc(N3CCOCC3)cc1)CC2 [AZD3783, (2R)-6-methoxy-8-(4-methylpiperazin-1-yl)-N-(4-morpholin-4-ylphenyl) chromane-2-carboxamide]
[1]
  activity at adrenergic α1A receptor: antagonist
[2]; human subjects
  binding to brain 5-HT1B receptors (PET): bind dose-dependently
[2]; man, 5 mg dose
  receptor occupancy in brain region: 50%
[3]
  p-glycoprotein substrate: not likely to be a p-glycoprotein substrate
[4]
  tolerability: well tolerated
[5]; 14 mg/kg
  mean brain concentration relative to that at 2.3 mg/kg: 38 fold
[5]; 47 mg/kg
  mean brain concentration relative to that at 2.3 mg/kg: 460 fold
[5]; across the dose range, after 4 weeks of dosing
  brain/plasma concentration ratio: approximately 4
[6]
  estimated AUC: 0.383 µM·h
[7]
  AUC: 84 µM·h
[8]
  binding to brain 5-HT1B receptors (PET): bind dose-dependently
[9]
  binding to adrenergic α1D receptor: binds
[10]; 2.3 mg/kg/day, 4 weeks
  brain microscopic findings: No treatment-related microscopic change in the brain
[10]; 47 mg/kg/day, 4 weeks
  brain microscopic findings, other three dogs: minimal to moderate foamy cytoplasmic vacuolation of neurons
[10]; a male in the 47 mg/kg/day group, severe clinical signs
  mortality: euthanized on Day 20
[10]; male, 47 mg/kg/day, euthanized Day 20
  brain microscopic findings, decedant: neuronal degeneration and necrosis microscopically, accompanied by minimal gliosis in the medulla oblongata
[10]; two dogs, 14 mg/kg/day, 4 weeks
  brain microscopic findings: minimal granular, yellowish pigmentation in the cytoplasm of neurons in the medulla oblongata
[11]
  blood brain barrier crossing: readily crosses the blood brain barrier
